Reference: paper PMC10092897 (Chemistry (Weinheim an Der Bergstrasse, Germany), 2022)
Like-named read-outs stand apart in the source and are kept apart here.

Key:
CYP199A4 [1] = target: T1, CYP199A4 (Rhodopseudomonas palustris, UniProt Q2IU02); experiment: Spin state determination by UV-vis spectroscopy; type: binding; details: WT CYP199A4, 50 mM Tris, pH 7.4
T1 sequence (Q2IU02 1-410): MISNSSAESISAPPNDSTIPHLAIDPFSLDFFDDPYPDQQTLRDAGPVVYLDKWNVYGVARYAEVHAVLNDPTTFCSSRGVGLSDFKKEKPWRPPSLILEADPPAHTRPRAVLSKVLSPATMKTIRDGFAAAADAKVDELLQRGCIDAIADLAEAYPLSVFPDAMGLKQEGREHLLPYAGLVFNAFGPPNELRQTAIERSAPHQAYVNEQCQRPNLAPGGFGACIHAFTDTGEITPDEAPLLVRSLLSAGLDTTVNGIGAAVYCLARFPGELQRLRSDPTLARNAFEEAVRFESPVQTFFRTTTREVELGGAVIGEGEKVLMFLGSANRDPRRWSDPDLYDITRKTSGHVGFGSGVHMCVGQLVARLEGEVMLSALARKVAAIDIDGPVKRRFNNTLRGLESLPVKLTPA

CYP199A4 [2] = target: T1, CYP199A4; experiment: Dissociation constant determination by UV-vis binding titration
Method in brief: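 UV-vis titration at 30 °C: enzyme diluted to 0.5–2.0 μM in 50 mM Tris, pH 7.4. Substrate was added from 1, 10 or 100 mM stocks in ethanol or DMSO. Soret peak-to-trough absorbance difference was recorded over 700–250 nm. Kd came from fitting ΔA against total substrate concentration to the tight-binding quadratic equation.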

CYP199A4 [3] = target: T1, CYP199A4; experiment: In vitro NADH turnover assay and metabolite analysis; type: biochemical; details: for PFR (product formation rate): WT CYP199A4 0.5 μM, 50 mM Tris, pH 7.4
CYP199A4 [4] = target: T1, CYP199A4; details: WT CYP199A4, cited from earlier work
CYP199A4 [5] = target: T1, CYP199A4; details: WT CYP199A4, cited from earlier work; remark: listed apart in the source
CYP199A4 [6] = target: T1, CYP199A4; details: WT CYP199A4; cited from earlier work
F182L mutant of CYP199A4 [7] = experiment: Spin state determination by UV-vis spectroscopy, F182L variant; type: binding, Rhodopseudomonas palustris
Method in brief: (§1)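 Mutant was produced and purified as for WT. UV-vis spectra of the substrate-treated enzyme were recorded at 30 °C. The percentage low-to-high-spin shift of the ferric heme was estimated to about ±5%.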

F298V mutant of CYP199A4 [8] = experiment: In vitro NADH turnover assay and metabolite analysis, F298V mutant; type: biochemical, Rhodopseudomonas palustris
Method in brief: (§2)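 Mutant was expressed and purified as for WT, with glycerol removed by gel filtration. NADH was added to ~320 μM, then substrate at 1 mM final. NADH oxidation was followed at A340 (ε 6.22 mM⁻¹cm⁻¹). Values are mean ± S.D., n ≥ 3.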

F298V mutant of CYP199A4 [9] = experiment: Spin state determination by UV-vis spectroscopy, F298V mutant; type: binding, Rhodopseudomonas palustris
Method in brief: as §1

F182L mutant of CYP199A4 [10] = experiment: In vitro NADH turnover assay and metabolite analysis, F182L mutant; type: biochemical, Rhodopseudomonas palustris
Method in brief: as §2

In the case of COc1ccc(-c2ccc(C(=O)O)cc2)cc1 [4‐(4′‐methoxyphenyl)BA, 4‐(4′‐methoxyphenyl)benzoic acid], the “HS [%] (shift from low-spin to high-spin ferric heme)” value (CYP199A4 [1]) is reported as ~10%, the Kd (CYP199A4 [2]) is reported as 100000 ± 10000 nM and the “Coupling (percentage of NADH utilised for formation of oxidation products)” value (CYP199A4 [3]; WT CYP199A4) is reported as ≤ 1%.

In the case of O=C(O)c1ccc(Cc2ccccc2)cc1 [4‐benzylBA, 4‐benzylbenzoic acid], the “HS [%] (shift from low-spin to high-spin ferric heme)” value (CYP199A4 [1]) is reported as 90%, the Kd (CYP199A4 [2]) is reported as 5200 ± 250 nM and the “Coupling (percentage of NADH utilised for formation of oxidation products)” value (CYP199A4 [3]; WT CYP199A4) is reported as 95±11%. For the same molecule, the “PFR (product formation rate)” value (CYP199A4 [3]) was 522 ± 61 min⁻¹ and the “PFR (product formation rate)” value (CYP199A4 [3]; listed as 4‐Benzylbenzoic acid) was 522 min⁻¹.

For COc1ccc(C(=O)O)cc1 [4‐methoxyBA, 4‐methoxybenzoic acid], the Coupling (CYP199A4 [4]; ref 8c) is given as 91±10%, the NADH oxidation rate (CYP199A4 [4]; ref 8c) is given as 1340 ± 30 min⁻¹ and the “PFR (product formation rate)” value (CYP199A4 [4]; ref 8c) is given as 1220 ± 120 min⁻¹. For the same molecule, the “HS [%]” value (CYP199A4 [5]; ref 8c) was ≥95%.

For CC(C)(C)c1ccc(C(=O)O)cc1 [4‐tert‐butylBA, 4‐tert‐butylbenzoic acid], the Coupling (CYP199A4 [4]) is listed as 100±13%, the NADH oxidation rate (CYP199A4 [4]) is listed as 227 ± 4 min⁻¹ and the “PFR (product formation rate)” value (CYP199A4 [4]) is listed as 227 ± 32 min⁻¹. The Kd (CYP199A4 [6]) was 39000 ± 2000 nM and the “HS [%]” value (CYP199A4 [5]) was ≥95%.

In the case of COc1cccc(-c2ccc(C(=O)O)cc2)c1 [4‐(3′‐methoxyphenyl)BA, 4‐(3′‐methoxyphenyl)benzoic acid], the “HS [%] (shift from low-spin to high-spin ferric heme)” value (CYP199A4 [1]) is reported as ≥95%, the “HS [%] (shift from low-spin to high-spin ferric heme)” value (CYP199A4 [1]; listed as 4‐(3′‐Methoxyphenyl)benzoic acid) is reported as ≥ 95% and the Kd (CYP199A4 [2]) is reported as 600 ± 100 nM.

In the case of O=C(O)c1ccc(C2CCCCC2)cc1 [4‐cyclohexylBA, 4‐cyclohexylbenzoic acid], the High-spin species (F182L mutant of CYP199A4 [7]) is given as 90%, the Coupling (CYP199A4 [4]) is given as 33±2% and the NADH oxidation rate (CYP199A4 [4]) is given as 169 ± 11 min⁻¹. The “PFR (product formation rate)” value (CYP199A4 [4]) was 52 ± 6 min⁻¹, the Coupling efficiency (F298V mutant of CYP199A4 [8]; F298V mutant) was 31±9% and the NADH oxidation rate (F298V mutant of CYP199A4 [8]; F298V mutant) was 162 ± 55 min⁻¹. For the same molecule, the “Product selectivity: 4-(1-hydroxycyclohexyl)benzoic acid (benzylic hydroxylation)” value (F298V mutant of CYP199A4 [8]; F298V variant) was 34%, the Kd (CYP199A4 [6]) was 450 ± 50 nM and the “Product selectivity: 4-(1-hydroxycyclohexyl)benzoic acid (benzylic hydroxylation)” value (CYP199A4 [3]; WT CYP199A4) was 24%. The “HS [%]” value (CYP199A4 [5]) was ≥95% and the High-spin species (F298V mutant of CYP199A4 [9]) was ≥ 85%.

With O=C(O)c1ccc(C(=O)c2ccccc2)cc1 [4‐benzoylBA, 4‐benzoylbenzoic acid] the “HS [%] (shift from low-spin to high-spin ferric heme)” value (CYP199A4 [1]) was “type II^[c]”, the “HS [%] (shift from low-spin to high-spin ferric heme)” value (CYP199A4 [1]; listed as 4‐benzoylbenzoic acid) was “type II” and the Kd (CYP199A4 [2]) was 2300 ± 400 nM.

For O=C(O)c1ccc(-c2ccccc2)cc1 [4‐phenylBA, 4‐phenylbenzoic acid], the High-spin species (F182L mutant of CYP199A4 [7]) is listed as ~10%, the NADH oxidation rate (CYP199A4 [4]) is listed as 902 ± 34 min⁻¹ and the NADH oxidation rate (F298V mutant of CYP199A4 [8]; F298V mutant) is listed as 1030 ± 90 min⁻¹. The “Oxidation by the F298V mutant (in words)” value (F298V mutant of CYP199A4 [8]; F298V mutant) was “unable to oxidise”, the Kd (CYP199A4 [6]) was 1700 ± 100 nM and the “HS [%]” value (CYP199A4 [5]) was 90%. The Coupling efficiency (F182L mutant of CYP199A4 [10]) was 30%, the NADH oxidation rate (F182L mutant of CYP199A4 [10]) was 75 ± 0.3 min⁻¹ and the “Proportion of 4-(3′-hydroxyphenyl)benzoic acid among metabolites” value (F182L mutant of CYP199A4 [10]; RT 16.2 min) was 9%. For the same molecule, the High-spin species (F298V mutant of CYP199A4 [9]) was ≥ 85%.
